From ChEMBL document CHEMBL5715959, “Inhibition of histone methyltransferase EZH2 in Schistosoma mansoni in vitro by GSK343 reduces egg laying and decreases the expression of genes implicated in DNA replication and noncoding RNA metabolism” (2018)
The source made the active and inactive calls. No cut-off for these calls is given here.

Key:
[1] = tested on: Schistosoma mansoni; test: Antischistosomal activity against Schistosoma mansoni assessed as down-regulated Glucose transport protein mRNA level in schistosomula at 20 uM incubated for 48 hrs by RT-qPCR analysis; assay type: functional, organism-based
Procedure, shortened: (§1)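 Schistosomula (supplemented M169) or adult worms (supplemented RPMI) were treated 48 h with 20 μM GSK343 or 0.1% DMSO at 37°C, 5% CO2. qPCR normalizer genes were chosen from RNA-seq data as those with TPM >1 and a treated/control ratio of 0.9–1.1 that were not differentially expressed. Relative expression was calculated by comparative Ct; significance by t-test.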

[2] = tested on: Schistosoma mansoni; test: Cytotoxicity against juvenile Schistosoma mansoni assessed as decrease in viability at 10 to 20 uM incubated for 48 hrs by CellTiter-Glo Luminescent assay relative to control; assay type: functional; conditions: dose 10-20 µM
Procedure, shortened: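 Perfused juvenile worms cultured in supplemented RPMI (10% FBS, 37°C, 5% CO2), exposed 24 or 48 h to compound or 0.1% DMSO. Total parasite ATP read by luminescence, given as % of vehicle; three replicate experiments of 10 juveniles each, mean ± SD.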

[3] = tested on: Schistosoma mansoni; test: Antischistosomal activity against adult Schistosoma mansoni assessed as increased H3K9ac level at 20 uM incubated for 48 hrs by Western blotting analysis; assay type: functional, organism-based
Procedure, shortened: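 Fifty adult worm pairs were treated 48 h with 20 μM GSK343 or vehicle in supplemented RPMI/10% FBS, then lysed in Triton buffer. Nuclear pellets were acid-extracted overnight in 0.25 M HCl at 4°C and histones were TCA-concentrated. 10 μg went on 15% SDS-PAGE and nitrocellulose, probed with anti-H3K27me3, K9ac, K27ac or K4me3, then IRDye secondaries; infrared densitometry was normalized to anti-H3. Three biological replicates; t-test.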

[4] = tested on: Schistosoma mansoni; test: Antischistosomal activity against Schistosoma mansoni assessed as change in size at 20 uM incubated for 24 hrs by scanning electron microscopy analysis; assay type: functional, organism-based
Procedure, shortened: (§2)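 Newly transformed schistosomula were held 16 h in M169 with 2% FBS, serotonin, hypoxanthine, hydrocortisone, triiodothyronine and antibiotics at 37°C, 5% CO2, at 2,000 per well. They were then exposed to 20 μM GSK343 or 0.1% DMSO for 24 and 48 h. Fixation was modified Karnovsky (pH 7.4) with 1% osmium post-fix, then ethanol dehydration, critical-point drying, gold coating and SEM. Lengths came from three experiments, each with 20 schistosomula.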

[5] = tested on: Schistosoma mansoni; test: Antischistosomal activity against female Schistosoma mansoni assessed as down-regulated EED mRNA level at 20 uM incubated for 48 hrs by RT-qPCR analysis; assay type: functional, organism-based; procedure, shortened: as §1
[6] = tested on: Schistosoma mansoni; test: Antischistosomal activity against Schistosoma mansoni assessed as length of schistosomula at 20 uM incubated for 24 to 48 hrs by scanning electron microscopy analysis (reference value: […]); assay type: functional; conditions: time 24-48 hrs; procedure, shortened: as §2
[7] = tested on: Schistosoma mansoni; test: Antischistosomal activity against Schistosoma mansoni assessed as schistosomula living cells at 10 to 50 uM incubated for 24 to 72 hrs by fluorescein diacetate staining based fluorescence microscope analysis; assay type: functional, organism-based; conditions: dose 10-50 µM, time 24-72 hrs
Procedure, shortened: (§3)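 Schistosomula were cultured in supplemented M169 with 10–50 μM GSK343 or 0.1% DMSO for 24, 48 and 72 h. A fresh well set was used per time point, with 2 μg/mL propidium iodide (dead) plus 0.5 μg/mL fluorescein diacetate (live) added. Parasites were read immediately by light and fluorescence microscopy; percent viable was computed against total parasites. About 3600 schistosomula per condition over four biological replicates; 70% ethanol served as positive control.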

[8] = tested on: Schistosoma mansoni; test: Antischistosomal activity against Schistosoma mansoni assessed as down-regulated LDL receptor mRNA level in schistosomula at 20 uM incubated for 48 hrs by RT-qPCR analysis; assay type: functional, organism-based; procedure, shortened: as §1
[9] = tested on: Schistosoma mansoni; test: Cytotoxicity against adult Schistosoma mansoni assessed as reduction in ATP quantification at 20 uM incubated for 48 hrs by CellTiter-Glo Luminescent assay relative to control; assay type: functional; design: scale not given: the % may be the effect or the level left
Procedure, shortened: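 Worm pairs in supplemented RPMI (10% FBS, 37°C, 5% CO2) exposed 48 h to compound or 0.1% DMSO. ATP measured by luminescence in freshly lysed worms and expressed as % of vehicle signal; three replicate experiments, 10 pairs each, mean ± SD.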

[10] = tested on: Schistosoma mansoni; test: Cytotoxicity against Schistosoma mansoni assessed as decrease in viability at 20 uM incubated for 5 days by CellTiter-Glo Luminescent assay relative to control; assay type: functional; conditions: time 5 day
Procedure, shortened: (§4)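 Newly transformed schistosomula pre-cultured 16 h in M169 with 2% FBS, serotonin, hypoxanthine, hydrocortisone, triiodothyronine and antibiotics at 37°C, 5% CO2, then 100–120 per well exposed up to 5 days to compound or 0.1% DMSO. ATP in intact larvae read by luminescence, expressed as % of vehicle; three replicate experiments, two-way ANOVA.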

[11] = tested on: Schistosoma mansoni; test: Antischistosomal activity against Schistosoma mansoni assessed as lower growth rate at 20 uM incubated for 24 to 48 hrs by scanning electron microscopy analysis; assay type: functional; conditions: time 24-48 hrs; procedure, shortened: as §2
[12] = tested on: Schistosoma mansoni; test: Antischistosomal activity against Schistosoma mansoni assessed as death of schistosomula at 10 to 50 uM incubated for 24 to 72 hrs by propidium iodide staining based fluorescence microscope analysis; assay type: functional, organism-based; conditions: dose 10-50 µM, time 24-72 hrs; procedure, shortened: as §3
[13] = tested on: Schistosoma mansoni; test: Antischistosomal activity against female Schistosoma mansoni assessed as down-regulated p48 mRNA level at 20 uM incubated for 48 hrs by RT-qPCR analysis; assay type: functional, organism-based
[14] = tested on: Schistosoma mansoni; test: Antischistosomal activity against juvenile Schistosoma mansoni assessed as presence of blisters in dorsal tegument at 20 to 50 uM incubated for 48 hrs by scanning electron microscopy analysis; assay type: functional, organism-based; conditions: dose 20-50 µM
Procedure, shortened: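 Juvenile worms recovered by perfusion, five per well in supplemented RPMI (10% FBS, antibiotics, 37°C, 5% CO2), 2 h adaptation, then exposed 48 h to compound or 0.1% DMSO. Fixed in modified Karnovsky reagent (pH 7.4), washed in cacodylate buffer, post-fixed 1 h in 1% osmium tetroxide, ethanol-dehydrated, critical-point dried, gold-sputtered and imaged by scanning electron microscopy.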

[15] = tested on: Schistosoma mansoni; test: Cytotoxicity against Schistosoma mansoni assessed as reduction in total ATP content at 20 uM incubated for 2 days by CellTiter-Glo Luminescent assay relative to control; assay type: functional; design: scale not given: the % may be the effect or the level left; conditions: time 2 day; procedure, shortened: as §4
[16] = tested on: Schistosoma mansoni; test: Antischistosomal activity against Schistosoma mansoni assessed as developmental changes at 20 uM incubated for 24 hrs by scanning electron microscopy analysis; assay type: functional, organism-based; procedure, shortened: as §2
[17] = tested on: Schistosoma mansoni; test: Antischistosomal activity against Schistosoma mansoni assessed as down-regulated MEG-4 mRNA level in schistosomula at 20 uM incubated for 48 hrs by RT-qPCR analysis; assay type: functional, organism-based; procedure, shortened: as §1
[18] = tested on: Schistosoma mansoni; test: Antischistosomal activity against Schistosoma mansoni assessed as down-regulated DNAse II protein mRNA level in schistosomula at 20 uM incubated for 48 hrs by RT-qPCR analysis; assay type: functional, organism-based; procedure, shortened: as §1
[19] = tested on: Schistosoma mansoni; test: Antischistosomal activity against Schistosoma mansoni assessed as down-regulated FGFR substrate 3 mRNA level in schistosomula at 20 uM incubated for 48 hrs by RT-qPCR analysis; assay type: functional, organism-based; procedure, shortened: as §1
[20] = tested on: Schistosoma mansoni; test: Antischistosomal activity against adult Schistosoma mansoni assessed as altered motility at 50 uM incubated for 12 hrs by inverted microscope analysis; assay type: functional, organism-based
Procedure, shortened: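 Paired adult worms were cultured in RPMI/10% FBS with antibiotics at 37°C, 5% CO2, with GSK343 or 0.1% DMSO. They were viewed by inverted microscope at 3, 6, 12, 24 and 48 h. Motility was scored on a 0–3 scale (3 full movement, 1.5 partial or immobile but alive, 0 dead); death meant no movement over more than 2 min. Pairing was recorded. Three experiments, each with 10 pairs; mean ± SD.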

CCCc1cc(C)[nH]c(=O)c1CNC(=O)c1cc(-c2ccnc(N3CCN(C)CC3)c2)cc2c1cnn2C(C)C
Activity [1]: Active | Activity [2]: 20% | Activity [3]: Active | Activity [4]: inactive | Activity [5]: Active | Activity [6]: 74 µm | Activity [7]: Active | Activity [8]: Active | Activity [9]: 50% | Activity [10]: 70% | fold change (FC) [11]: 4 | Activity [12]: Active | Activity [13]: Active | Activity [14]: Active | Activity [15]: 40% | Activity [16]: inactive | Activity [17]: Active | Activity [18]: Active | Activity [19]: Active | Activity [20]: Active
